In ChEMBL document CHEMBL1250501, “Anti-tubercular agents. Part 5: synthesis and biological evaluation of benzothiadiazine 1,1-dioxide based congeners” (Eur J Med Chem, 2010):
In brackets after ≈: the same amount, converted by molar mass. Activity calls are given as the source filed them. The rule behind the calls is not given here.

Tests used:
Format in all cases: functional
[1] = test system: Candida albicans; assay: Antifungal activity against Candida albicans MTCC 227 at 100 ug/ml after 48 hrs by cup plate method; conditions: MTCC 227, 48 h, read-out: IZ
How it was run: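 Agar well (cup plate) diffusion on potato dextrose agar 39 g/L, with compounds dissolved in DMSO. Plates were incubated at 28 ± 2 °C for 48 h and inhibition zones measured to the nearest mm. Three replicates per treatment. Amphotericin B positive control; solvent control included.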

[2] = test system: Staphylococcus aureus; assay: Antibacterial activity against Staphylococcus aureus at 50 ug/ml after 18 hrs by cup plate method; conditions: for zone of inhibition at 50 µg/mL: read-out: DIZ
How it was run: (§1)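 Agar well diffusion on Mueller-Hinton agar. Inoculum was adjusted to a 0.5 McFarland standard (about […] × 10⁸ CFU/mL) and swabbed over the plate three times, rotating about 60° each time, then the rim was swabbed. Compounds in DMSO went into duplicate 6 mm wells. Plates were incubated at 37 °C for 18 h and inhibition zone diameter read to the nearest mm. DMSO negative control; streptomycin and ciprofloxacin positive controls.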

[3] = test system: Candida albicans; assay: Antifungal activity against Candida albicans MTCC 227 at 50 ug/ml after 48 hrs by cup plate method
How it was run: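 Agar well (cup plate) diffusion on potato dextrose agar 39 g/L. Compounds dissolved in DMSO and loaded into 6 mm wells. Incubated at 28 ± 2 °C for 48 h. Inhibition zone diameter measured to the nearest millimetre, three replicates per treatment. DMSO solvent as negative control, amphotericin B as positive control.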

[4] = test system: Pseudomonas aeruginosa; assay: Antibacterial activity against Pseudomonas aeruginosa at 50 ug/ml after 18 hrs by cup plate method; conditions: for zone of inhibition at 50 µg/mL: read-out: DIZ; how it was run: as §1
[5] = test system: Escherichia coli; assay: Antibacterial activity against Escherichia coli at 100 ug/ml after 18 hrs by cup plate method; conditions: for zone of inhibition at 100 µg/mL: read-out: DIZ; how it was run: as §1
[6] = test system: Bacillus subtilis; assay: Antibacterial activity against Bacillus subtilis at 100 ug/ml after 18 hrs by cup plate method; conditions: for zone of inhibition at 100 µg/mL: read-out: DIZ; how it was run: as §1
[7] = test system: Escherichia coli; assay: Antibacterial activity against Escherichia coli at 50 ug/ml after 18 hrs by cup plate method; conditions: for zone of inhibition at 50 µg/mL: read-out: DIZ; how it was run: as §1
[8] = test system: Staphylococcus aureus; assay: Antibacterial activity against Staphylococcus aureus at 100 ug/ml after 18 hrs by cup plate method; conditions: for zone of inhibition at 100 µg/mL: read-out: DIZ; how it was run: as §1
[9] = test system: Pseudomonas aeruginosa; assay: Antibacterial activity against Pseudomonas aeruginosa at 100 ug/ml after 18 hrs by cup plate method; conditions: for zone of inhibition at 100 µg/mL: read-out: DIZ; how it was run: as §1
[10] = test system: Bacillus subtilis; assay: Antibacterial activity against Bacillus subtilis at 50 ug/ml after 18 hrs by cup plate method; conditions: for zone of inhibition at 50 µg/mL: read-out: DIZ; how it was run: as §1
[11] = test system: Mycobacterium tuberculosis; assay: Antimycobacterial activity against Mycobacterium tuberculosis H37Rv after 3 to 4 weeks by broth microdilution assay
How it was run: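 MIC by broth microdilution on compounds active in a single-concentration primary screen. Plates incubated 3–4 weeks at 37 °C in a CO₂ incubator. Wells read visually for absence of growth turbidity.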

[12] = test system: Klebsiella pneumoniae; assay: Antibacterial activity against Klebsiella pneumoniae at 50 ug/ml after 18 hrs by cup plate method; conditions: for zone of inhibition at 50 µg/mL: read-out: DIZ; how it was run: as §1
[13] = test system: Klebsiella pneumoniae; assay: Antibacterial activity against Klebsiella pneumoniae at 100 ug/ml after 18 hrs by cup plate method; conditions: for zone of inhibition at 100 µg/mL: read-out: DIZ; how it was run: as §1
[14] = test system: Staphylococcus epidermidis; assay: Antibacterial activity against Staphylococcus epidermidis at 100 ug/ml after 18 hrs by cup plate method; conditions: for zone of inhibition at 100 µg/mL: read-out: DIZ; how it was run: as §1
[15] = test system: Staphylococcus epidermidis; assay: Antibacterial activity against Staphylococcus epidermidis at 50 ug/ml after 18 hrs by cup plate method; conditions: for zone of inhibition at 50 µg/mL: read-out: DIZ; how it was run: as §1
[16] = test system: Pseudomonas aeruginosa; assay: Antibacterial activity against Pseudomonas aeruginosa at 25 ug/ml after 18 hrs by cup plate method; conditions: read-out: DIZ; how it was run: as §1
[17] = test system: Klebsiella pneumoniae; assay: Antibacterial activity against Klebsiella pneumoniae at 25 ug/ml after 18 hrs by cup plate method; conditions: read-out: DIZ; how it was run: as §1

SMILES | zone of inhibition at 100 µg/mL [1] | zone of inhibition at 50 µg/mL [2] | inhibition zone (IZ) [3] | diameter of the inhibition zone (DIZ) [4] | zone of inhibition at 100 µg/mL [5] | zone of inhibition at 100 µg/mL [6] | diameter of the inhibition zone (DIZ) [7] | zone of inhibition at 100 µg/mL [8] | zone of inhibition at 100 µg/mL [9] | diameter of the inhibition zone (DIZ) [10] | MIC [11] | diameter of the inhibition zone (DIZ) [12] | zone of inhibition at 100 µg/mL [13] | zone of inhibition at 100 µg/mL [14] | zone of inhibition at 50 µg/mL [15] | zone of inhibition at 50 µg/mL [4] | zone of inhibition at 50 µg/mL [7] | further results
O=[N+]([O-])c1ccc(CN2CCN(C3=NS(=O)(=O)c4ccccc4N3c3ccccc3)CC2)s1 | 12 mm | 9 mm | inactive | inactive | 16 mm | 14 mm | inactive | 12 mm | 12 mm | inactive | > 16 µg/mL | inactive | 13 mm | 14 mm |  |  |  | diameter of the inhibition zone (DIZ) [15]: inactive
CCN1C(N2CCN(Cc3ccc([N+](=O)[O-])s3)CC2)=NS(=O)(=O)c2ccccc21 | 14 mm | 10 mm | inactive | inactive | 15 mm | 16 mm | inactive | 11 mm | 11 mm | inactive | 4 µg/mL (≈ 9.18 µM) | inactive | 14 mm | 18 mm | 12 mm |  |  | 
CN1C(N2CCN(Cc3ccc([N+](=O)[O-])s3)CC2)=NS(=O)(=O)c2ccccc21 | 17 mm | 10 mm | inactive | inactive | 16 mm | 18 mm | inactive | 12 mm | 13 mm | inactive | > 16 µg/mL | inactive | 12 mm | 16 mm | 14 mm |  |  | 
O=C(O)c1cn(C2CC2)c2cc(N3CCNCC3)c(F)cc2c1=O [CIPROFLOXACIN] |  | 26 mm | inactive |  |  |  |  |  |  |  |  |  |  |  | 34 mm | 30 mm | 38 mm | zone of inhibition at 25 µg/mL [16]: 40 mm; zone of inhibition at 25 µg/mL [17]: 21 mm; zone of inhibition at 50 µg/mL [10]: 32 mm; zone of inhibition at 50 µg/mL [12]: 20 mm
CN1C(N2CCN(C(=O)c3ccc([N+](=O)[O-])o3)CC2)=NS(=O)(=O)c2ccccc21 | 12 mm | 17 mm | inactive |  |  |  |  | 18 mm |  | inactive | 16 µg/mL (≈ 38.1 µM) | inactive |  |  | 10 mm | 10 mm | 9 mm | diameter of the inhibition zone (DIZ) [5]: inactive; diameter of the inhibition zone (DIZ) [6]: inactive; diameter of the inhibition zone (DIZ) [9]: inactive; diameter of the inhibition zone (DIZ) [13]: inactive; diameter of the inhibition zone (DIZ) [14]: inactive
CCN1C(N2CCN(C(=O)c3ccc([N+](=O)[O-])o3)CC2)=NS(=O)(=O)c2ccccc21 | 10 mm |  | inactive | inactive |  |  | inactive |  |  | inactive | > 16 µg/mL | inactive |  |  |  |  |  | diameter of the inhibition zone (DIZ) [2]: inactive; diameter of the inhibition zone (DIZ) [5]: inactive; diameter of the inhibition zone (DIZ) [6]: inactive; diameter of the inhibition zone (DIZ) [8]: inactive; diameter of the inhibition zone (DIZ) [9]: inactive; diameter of the inhibition zone (DIZ) [13]: inactive; diameter of the inhibition zone (DIZ) [14]: inactive; diameter of the inhibition zone (DIZ) [15]: inactive
O=C(c1ccc([N+](=O)[O-])o1)N1CCN(C2=NS(=O)(=O)c3ccccc3N2c2ccccc2)CC1 | 17 mm |  |  |  | 20 mm | 19 mm |  | 15 mm | 16 mm | inactive | > 16 µg/mL | inactive | 11 mm | 17 mm | 10 mm | 10 mm | 10 mm | diameter of the inhibition zone (DIZ) [2]: inactive; zone of inhibition at 50 µg/mL ([3]; MTCC 227, 48 h, read-out: IZ): 10 mm
O=[N+]([O-])c1ccc(CN2CCN(C3=NS(=O)(=O)c4ccccc4N3c3ccccc3)CC2)o1 | 11 mm | 14 mm | inactive |  | 20 mm | 19 mm |  | 15 mm | 15 mm | inactive | 2 µg/mL (≈ 4.28 µM) | inactive | 15 mm | 20 mm | 15 mm | 10 mm | 14 mm | 
CN[C@@H]1[C@H](O[C@H]2[C@H](O[C@H]3[C@H](O)[C@@H](O)[C@H](N=C(N)N)[C@@H](O)[C@@H]3N=C(N)N)O[C@@H](C)[C@]2(O)C=O)O[C@@H](CO)[C@H](O)[C@H]1O [STREPTOMYCIN] |  | 22 mm | inactive |  |  |  |  |  |  |  |  |  |  |  | 18 mm | 29 mm | 21 mm | zone of inhibition at 50 µg/mL [10]: 17 mm; zone of inhibition at 50 µg/mL [12]: 22 mm
